Test results taken from ChEMBL document CHEMBL1255408, “Roles of calcineurin and Crz1 in antifungal susceptibility and virulence of Candida glabrata” (2010).
≈ marks a conversion by molar mass, not a printed value. Calls of active or inactive are those of the source. The calls are words filed in the database; no cut-off is given here. Starred links: 1 amine or outer side, 2 acyl side, 3 side chain; linkers in the order of their positions; H or OH if unused. Positions of bridges follow the written chain, without caps; N, C: chain ends. Non-standard residues stand in square brackets, D forms with d. Residues, ends and D or L forms follow the SMILES beside them. *: point of attachment. hTyr(3S-OH,4S-OH,3'-OSO3H) = N[C@H](C(=O)O)[C@H](O)[C@@H](O)c1ccc(O)c(OS(=O)(=O)O)c1; Orn(4R-OH,5R-OH) = O=C([C@H](C[C@@H](O)[C@@H](O)N[*:3])N[*:1])[*:2]; Pro(3S-OH,4S-Me) = C[C@H]1CN[C@H](C(=O)O)[C@H]1O; X1 = CCCCCOc1ccc(-c2cc(-c3ccc(C(=O)*)cc3)no2)cc1; Gln(3R-OH) = NC(=O)C[C@@H](O)[C@H](N)C(=O)O; Hyp = O=C(O)[C@@H]1C[C@@H](O)CN1

Columns and labels:
Nakaseomyces glabratus [1] = assay: Antimicrobial activity against Candida glabrata TG172 containing deltacrz1 mutant at 1 mg/ml after 48 hrs; type: functional, organism-based
Summary of the method: (§1)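 Spot assay: serial 10-fold dilutions of log-phase cells spotted on minimal-medium plates containing micafungin, Congo red or calcofluor white. Plates incubated 48 h at 30°C; each test repeated at least three times.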

Nakaseomyces glabratus [2] = assay: Antimicrobial activity against Candida glabrata TG162 containing calcineurin deltacnb1 mutant at 1 mg/ml after 48 hrs; type: functional, organism-based; summary of the method: as §1
Nakaseomyces glabratus [3] = assay: Antimicrobial activity against Candida glabrata TG172 containing deltacrz1 mutant at 0.8 mg/ml after 48 hrs; type: functional, organism-based; summary of the method: as §1
Nakaseomyces glabratus [4] = assay: Antimicrobial activity against Candida glabrata TG162 containing calcineurin deltacnb1 mutant at 0.8 mg/ml after 48 hrs; type: functional, organism-based; summary of the method: as §1
Nakaseomyces glabratus [5] = assay: Fungicidal activity against deltacrz1 mutant containing Candida glabrata TG173 complemented with CRZ1 gene at 0.03 ug/ml after 24 hrs by colorimetric microdilution method; type: functional, organism-based
Summary of the method: (§2)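 Log-phase cells at 2.5 × 10^3 CFU/ml in minimal medium, with or without micafungin (dissolved in distilled water). OD600 read after 24 h. Percent absorbance at 0.03 μg/ml relative to drug-free culture; mean and SD of three independent experiments.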

Nakaseomyces glabratus [6] = assay: Fungicidal activity against Candida glabrata TG172 containing deltacrz1 mutant at 0.03 ug/ml after 24 hrs by colorimetric microdilution method; type: functional, organism-based; summary of the method: as §2
Nakaseomyces glabratus [7] = assay: Fungicidal activity against calcineurin deltacnb1 mutant containing Candida glabrata TG163 complemented with CNB1 gene at 0.03 ug/ml after 24 hrs by colorimetric microdilution method; type: functional, organism-based; summary of the method: as §2
Nakaseomyces glabratus [8] = assay: Fungistatic activity against wild type Candida glabrata TG11 at 0.03 ug/ml after 24 hrs by colorimetric microdilution method; type: functional, organism-based
Nakaseomyces glabratus [9] = assay: Fungicidal activity against Candida glabrata TG162 containing calcineurin deltacnb1 mutant at 0.03 ug/ml after 24 hrs by colorimetric microdilution method; type: functional, organism-based; summary of the method: as §2
Nakaseomyces glabratus [10] = assay: Antimicrobial activity against deltacrz1 mutant containing Candida glabrata TG173 complemented with CRZ1 gene by colorimetric microdilution method; type: functional
Summary of the method: (§3)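 MIC by commercially prepared colorimetric broth microdilution panel; agents tested were fluconazole, miconazole, itraconazole, voriconazole and amphotericin B.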

Nakaseomyces glabratus [11] = assay: Antimicrobial activity against Candida glabrata TG172 containing deltacrz1 mutant by colorimetric microdilution method; type: functional; summary of the method: as §3
Nakaseomyces glabratus [12] = assay: Antimicrobial activity against calcineurin deltacnb1 mutant containing Candida glabrata TG163 complemented with CNB1 gene by colorimetric microdilution method; type: functional; summary of the method: as §3
Nakaseomyces glabratus [13] = assay: Antimicrobial activity against wild type Candida glabrata TG11 by colorimetric microdilution method; type: functional; summary of the method: as §3
Nakaseomyces glabratus [14] = assay: Antimicrobial activity against Candida glabrata TG162 containing calcineurin deltacnb1 mutant by colorimetric microdilution method; type: functional; summary of the method: as §3
Nakaseomyces glabratus [15] = assay: Antimicrobial activity against deltacrz1 mutant containing Candida glabrata TG173 complemented with CRZ1 gene assessed as reduction in […] cell viability by time kill study; type: functional, organism-based
Summary of the method: (§4)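 Time-kill: log-phase cells at 5 × 10^5 CFU/ml in minimal medium with agitation, with or without fluconazole at several concentrations. Total cells counted by hemocytometer, viable cells by plating dilutions on YPD. Read-out is percent viability; mean and SD of three independent experiments.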

Nakaseomyces glabratus [16] = assay: Antimicrobial activity against Candida glabrata TG172 containing deltacrz1 mutant assessed as reduction in […] cell viability by time kill study; type: functional, organism-based; summary of the method: as §4
Nakaseomyces glabratus [17] = assay: Fungistatic activity against calcineurin deltacnb1 mutant containing Candida glabrata TG163 complemented with CNB1 gene assessed as reduction in […] cell viability by time kill study; type: functional, organism-based; summary of the method: as §4
Nakaseomyces glabratus [18] = assay: Fungicidal activity against Candida glabrata TG162 containing calcineurin deltacnb1 mutant assessed as reduction in […] cell viability by time kill study; type: functional, organism-based; summary of the method: as §4
Nakaseomyces glabratus [19] = assay: Fungistatic activity against wild type Candida glabrata TG11 assessed as reduction in […] cell viability by time kill study; type: functional, organism-based; summary of the method: as §4

| SMILES | MIC (Nakaseomyces glabratus [10]) | MIC (Nakaseomyces glabratus [11]) | MIC (Nakaseomyces glabratus [12]) | MIC (Nakaseomyces glabratus [13]) | MIC (Nakaseomyces glabratus [14]) | also measured |
| --- | --- | --- | --- | --- | --- | --- |
| Nc1c(/N=N/c2ccc(-c3ccc(/N=N/c4cc(S(=O)(=O)O)c5ccccc5c4N)cc3)cc2)cc(S(=O)(=O)O)c2ccccc12 |  |  |  |  |  | growth inhibition (GI) (Nakaseomyces glabratus [1]): Active; growth inhibition (GI) (Nakaseomyces glabratus [2]): Active |
| O=S(=O)(O)c1cc(Nc2nc(Nc3ccccc3)nc(N(CCO)CCO)n2)ccc1/C=C/c1ccc(Nc2nc(Nc3ccccc3)nc(N(CCO)CCO)n2)cc1S(=O)(=O)O |  |  |  |  |  | growth inhibition (GI) (Nakaseomyces glabratus [3]): inactive; growth inhibition (GI) (Nakaseomyces glabratus [4]): Active |
| CCCCCOc1ccc(-c2cc(-c3ccc(C(=O)N[C@H]4C[C@@H](O)[C@@H](O)NC(=O)[C@@H]5[C@@H](O)[C@@H](C)CN5C(=O)[C@H]([C@H](O)CC(N)=O)NC(=O)[C@H]([C@H](O)[C@@H](O)c5ccc(O)c(OS(=O)(=O)O)c5)NC(=O)[C@@H]5C[C@@H](O)CN5C(=O)[C@H]([C@@H](C)O)NC4=O)cc3)no2)cc1 (X1-[Orn(4R-OH,5R-OH)]T[Hyp][hTyr(3S-OH,4S-OH,3'-OSO3H)][Gln(3R-OH)][Pro(3S-OH,4S-Me)]; lactam 1-C) |  |  |  |  |  | growth inhibition (GI) (Nakaseomyces glabratus [5]): inactive; growth inhibition (GI) (Nakaseomyces glabratus [6]): Active; growth inhibition (GI) (Nakaseomyces glabratus [7]): inactive; growth inhibition (GI) (Nakaseomyces glabratus [8]): Active; growth inhibition (GI) (Nakaseomyces glabratus [9]): Active |
| C[C@@H]1[C@H](O)[C@@H](C)/C=C/C=C/C=C/C=C/C=C/C=C/C=C/[C@H](O[C@@H]2O[C@H](C)[C@@H](O)[C@H](N)[C@@H]2O)C[C@@H]2O[C@](O)(C[C@@H](O)C[C@@H](O)[C@H](O)CC[C@@H](O)C[C@@H](O)CC(=O)O[C@H]1C)C[C@H](O)[C@H]2C(=O)O [AMPHOTERICIN B] | 0.5 µg/mL (≈ 0.541 µM) | 0.5 µg/mL (≈ 0.541 µM) | 0.5 µg/mL (≈ 0.541 µM) | 0.5 µg/mL (≈ 0.541 µM) | 0.5 µg/mL (≈ 0.541 µM) |  |
| OC(Cn1cncn1)(Cn1cncn1)c1ccc(F)cc1F [FLUCONAZOLE] | 16 µg/mL (≈ 52.2 µM) | 32 µg/mL (≈ 104 µM) | 16 µg/mL (≈ 52.2 µM) | 16 µg/mL (≈ 52.2 µM) | 4 µg/mL (≈ 13.1 µM) | growth inhibition (GI) (Nakaseomyces glabratus [15]): inactive; growth inhibition (GI) (Nakaseomyces glabratus [16]): inactive; growth inhibition (GI) (Nakaseomyces glabratus [17]): Active; growth inhibition (GI) (Nakaseomyces glabratus [18]): Active; growth inhibition (GI) (Nakaseomyces glabratus [19]): Active |
| CCC(C)n1ncn(-c2ccc(N3CCN(c4ccc(OCC5COC(Cn6cncn6)(c6ccc(Cl)cc6Cl)O5)cc4)CC3)cc2)c1=O (centres undefined) [ITRACONAZOLE] | 1 µg/mL (≈ 1.42 µM) | 1 µg/mL (≈ 1.42 µM) | 2 µg/mL (≈ 2.83 µM) | 2 µg/mL (≈ 2.83 µM) | 0.5 µg/mL (≈ 0.709 µM) |  |
| Clc1ccc(COC(Cn2ccnc2)c2ccc(Cl)cc2Cl)c(Cl)c1 (centres undefined) [MICONAZOLE] | 0.5 µg/mL (≈ 1.2 µM) | 1 µg/mL (≈ 2.4 µM) | 0.5 µg/mL (≈ 1.2 µM) | 0.5 µg/mL (≈ 1.2 µM) | 0.125 µg/mL (≈ 0.3 µM) |  |
| C[C@@H](c1ncncc1F)[C@](O)(Cn1cncn1)c1ccc(F)cc1F [VORICONAZOLE] | 0.25 µg/mL (≈ 0.716 µM) | 0.5 µg/mL (≈ 1.43 µM) | 0.25 µg/mL (≈ 0.716 µM) | 0.25 µg/mL (≈ 0.716 µM) | 0.125 µg/mL (≈ 0.358 µM) |  |
